Assay results taken from ChEMBL document CHEMBL1157034, “Synthesis of 1-benzyl-3-(5-hydroxymethyl-2-furyl)selenolo[3,2-c]pyrazole derivatives as new anticancer agents” (Eur J Med Chem, 2010).

Tests used:
[1] = system: NCI-H226; test: Antitumor activity against human NCI-H226 cells after 48 hrs by MTT assay; type: functional, cell-based; conditions: NCI-H226, 48 h
Method in brief: (§1)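 Cells grown at 37 °C in humidified 5% CO2, seeded at 1×10^4 cells/well, and allowed to attach for 24 h. They were then exposed to a range of concentrations for 48 h, washed with PBS, and given 1 mg/ml MTT for 2 h. Formazan was dissolved in DMSO and read at 570 nm.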

[2] = system: SF-268; test: Antitumor activity against human SF268 cells after 48 hrs by MTT assay; type: functional; conditions: SF-268, 48 h
[3] = system: NCI-H322M; test: Antitumor activity against human NCI-H322M cells after 48 hrs by MTT assay; type: functional
[4] = system: A498; test: Antitumor activity against human A498 cells after 48 hrs by MTT assay; type: functional; conditions: A498, 48 h; method in brief: as §1
[5] = system: EKVX; test: Antitumor activity against human EKVX cells after 48 hrs by MTT assay; type: functional
[6] = system: HCC 2998; test: Antitumor activity against human HCC2998 cells after 48 hrs by MTT assay; type: functional; conditions: HCC 2998, 48 h
[7] = system: HT-29; test: Antitumor activity against human HT-29 cells after 48 hrs by MTT assay; type: functional; conditions: HT-29, 48 h
[8] = system: KM12; test: Antitumor activity against human KM12 cells after 48 hrs by MTT assay; type: functional; conditions: KM12, 48 h
[9] = Antitumor activity against human […] cells after 48 hrs by MTT assay; type: functional
[10] = system: SNB-19; test: Antitumor activity against human SNB19 cells after 48 hrs by MTT assay; type: functional; conditions: SNB-19, 48 h
[11] = system: K562; test: Antitumor activity against human K562 cells after 48 hrs by MTT assay; type: functional; conditions: K562, 48 h
[12] = system: HOP-62; test: Antitumor activity against human HOP62 cells after 48 hrs by MTT assay; type: functional; conditions: HOP-62, 48 h
[13] = system: NCI/ADR-RES; test: Antitumor activity against human NCI/ADR-RES cells after 48 hrs by MTT assay; type: functional
[14] = system: A549; test: Antitumor activity against human A549 cells after 48 hrs by MTT assay; type: functional; conditions: A549, 48 h
[15] = system: HCT-15; test: Antitumor activity against human HCT15 cells after 48 hrs by MTT assay; type: functional; conditions: HCT-15, 48 h
[16] = system: OVCAR-3; test: Antitumor activity against human OVCAR-3 cells after 48 hrs by MTT assay; type: functional; conditions: OVCAR-3, 48 h
[17] = system: SF-539; test: Antitumor activity against human SF539 cells after 48 hrs by MTT assay; type: functional; conditions: SF-539, 48 h
[18] = system: CAKI-1; test: Antitumor activity against human Caki1 cells after 48 hrs by MTT assay; type: functional; conditions: CAKI-1, 48 h
[19] = system: SK-MEL-28; test: Antitumor activity against human SK-MEL-28 cells after 48 hrs by MTT assay; type: functional; conditions: SK-MEL-28, 48 h
[20] = system: ACHN; test: Antitumor activity against human ACHN cells after 48 hrs by MTT assay; type: functional, cell-based
[21] = system: OVCAR-5; test: Antitumor activity against human OVCAR5 cells after 48 hrs by MTT assay; type: functional; conditions: OVCAR-5, 48 h
[22] = system: MOLT-4; test: Antitumor activity against human MOLT4 cells after 48 hrs by MTT assay; type: functional; conditions: MOLT-4, 48 h
[23] = system: U-251; test: Antitumor activity against human U251 cells after 48 hrs by MTT assay; type: functional; conditions: U-251, 48 h
[24] = system: MDA-MB-231; test: Antitumor activity against human MDA-MB-231 cells after 48 hrs by MTT assay; type: functional; conditions: MDA-MB-231, 48 h
[25] = read-out: pLC50 (the source's name) (converted)

Which results are given for `OCc1ccc(-c2nn(Cc3ccccc3)c3cc[se]c23)o1`?
GI50 [1]: 0.316 µM; TGI ([1]; read-out: pTGI (converted)): 0.977 µM; GI50 [2]: 40.7 µM; CC50 [2, 25]: > 100 µM; TGI ([2]; read-out: pTGI): > 100 µM; GI50 [3]: 40.7 µM; CC50 [3, 25]: > 100 µM; TGI ([3]; read-out: pTGI): > 100 µM; GI50 ([4]; read-out: pGI50 (converted)): 0.162 µM; CC50 ([4]; read-out: pLC50 (converted)): 0.631 µM; TGI ([4]; read-out: pTGI): 0.324 µM; GI50 [5]: 33.1 µM; CC50 [5, 25]: > 100 µM; TGI ([5]; read-out: pTGI): > 100 µM; GI50 [6]: 32.4 µM; CC50 [6, 25]: > 100 µM; TGI ([6]; read-out: pTGI): > 100 µM; GI50 [7]: 33.9 µM; CC50 [7, 25]: > 100 µM; TGI ([7]; read-out: pTGI): > 100 µM; GI50 [8]: 49 µM; CC50 [8, 25]: > 100 µM; TGI ([8]; read-out: pTGI): > 100 µM; GI50 [9]: 22.4 µM; CC50 [9, 25]: > 100 µM; TGI ([9]; read-out: pTGI): > 100 µM; GI50 [10]: 49 µM; CC50 [10, 25]: > 100 µM; TGI ([10]; read-out: pTGI): > 100 µM; GI50 [11]: 25.1 µM; CC50 [11, 25]: > 100 µM; TGI ([11]; read-out: pTGI): > 100 µM; GI50 [12]: 39.8 µM; CC50 [12, 25]: > 100 µM; TGI ([12]; read-out: pTGI): > 100 µM; GI50 ([13]; read-out: pGI50 (converted)): 25.7 µM; CC50 [13, 25]: > 100 µM; TGI ([13]; read-out: pTGI): > 100 µM; GI50 [14]: 36.3 µM; CC50 [14, 25]: > 100 µM; TGI ([14]; read-out: pTGI): > 100 µM; GI50 [15]: 30.2 µM; CC50 [15, 25]: > 100 µM; TGI ([15]; read-out: pTGI): > 100 µM; GI50 [16]: 13.2 µM; CC50 [16, 25]: > 100 µM; TGI ([16]; read-out: pTGI (converted)): 79.4 µM; GI50 [17]: 27.5 µM; CC50 [17, 25]: > 100 µM; TGI ([17]; read-out: pTGI): > 100 µM; CC50 [18, 25]: > 100 µM; TGI ([18]; read-out: pTGI): > 100 µM; GI50 [19]: 28.8 µM; CC50 [19, 25]: > 100 µM; TGI ([19]; read-out: pTGI (converted)): 91.2 µM; GI50 ([20]; read-out: pGI50 (converted)): 25.7 µM; LC50 ([20]; read-out: pLC50 (converted)): > 100 µM; TGI ([20]; read-out: pTGI): < 100 µM; GI50 ([21]; read-out: pGI50 (converted)): 7.41 µM; CC50 [21, 25]: > 100 µM; TGI ([21]; read-out: pTGI): > 100 µM; GI50 [22]: 22.9 µM; CC50 [22, 25]: > 100 µM; GI50 [23]: 27.5 µM; CC50 [23, 25]: > 100 µM; TGI ([23]; read-out: pTGI): > 100 µM; GI50 [24]: 36.3 µM; CC50 [24, 25]: > 100 µM; TGI ([24]; read-out: pTGI): > 100 µM
